# Screening results as filed in PubChem.
# Jurkat NFkB inh: inhibitors of the PMA/ionomycin-induced NF-kB reporter in Jurkat cells; 330,000 tested, 0.53% active; inhibition, % at 4 µM; PMA/ionomycin-induced NF-kB luciferase reporter, luminescence; in the data active = inhibition above about 50%
# APP transl inh: APP translation inhibition; AID 1285; inhibition, % at 2 µM; 190,000 tested, 0.82% active; SH-SY5Y APP 5'UTR-luciferase reporter, luminescence;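 active = inhibition above a set limit, derived from the sample mean plus 3 SD, cut at about 45% in these data; inconclusive = one replicate passes the limit while the other fails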
# 697 NFkB inh: lowers PMA/ionomycin-induced NF-kB signal in 697 B cells | 697 B-cell NF-kB luciferase reporter, 16 h | inhibition, % at 4 µM | 330,000 tested, 0.33% active; in the data active = inhibition above about 35%
# aSyn 5UTR inh: MLPCN primary screen, SNCA 5' untranslated region; alpha-synuclein 5'UTR reporter, inhibitor activity; inhibition, % (tested at 7.5 µM); 300,000 tested, 0.82% active; AID 1813; in the data active = inhibition above about 60%; inconclusive = no clear call, values can overlap the other calls;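 note: H4 neuroglioblastoma cells stably carrying SNCA 5'UTR luciferase fusion; 0% = DMSO wells and 100% = positive control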
# Lipid droplet: hepatic lipid droplet formation modulation. 240,000 tested, 0.4% active. inhibition, % at 6.5 µM. AML12 mouse hepatocytes, oleate lipid droplets, BODIPY imaging;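 active = lipid droplet intensity inhibited by at least 50%, with more than 500 cells counted; inconclusive = wells with under 300 cells, treated as cytotoxic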
#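 Test system: AML12 mouse liver cells; schedule: overnight exposure; technique: high-content imaging of BODIPY-stained droplets and DAPI nuclei; read-out: % inhibition of corrected integrated BODIPY droplet signal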
# H9c2 TAG inh: inhibitors of triacylglycerol accumulation; H9c2 cells, Nile Red lipid (TAG) fluorescence; cells loaded with 200 µM oleic acid; inhibition, % at 12.5 µM; 230,000 tested, 0.66% active;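 active = pattern-corrected inhibition of lipid staining of at least 50% with the nuclear-stain viability signal not falling by more than 50%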;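 note: 0% = DMSO wells and 100% = triacsin C control wells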
# * hit, by the source's call; ? = inconclusive; nt = no result given. Sampled rows, rich in hits. Any-hit rate of the full collection: about 1.9%.
SMILES,Jurkat NFkB inh,APP transl inh,697 NFkB inh,aSyn 5UTR inh,Lipid droplet,H9c2 TAG inh
O=C(Cc1cccc(NC(=O)C2CCCN(C(=O)C3CCCC3)C2)c1)Nc1cccc(C(=O)N2CCCCC2)c1 (stereo unspecified),nt,nt,nt,nt,nt,11.9
CCN1CCN(Cc2ccc(NC(=O)c3cc(NC(=O)c4cc(-c5ccc(OC)cc5)n[nH]4)cc(OC)c3)cc2C(F)(F)F)CC1,-42.3,nt,-0.8,106.2*,6.7,69.4*
COc1ccc(CNC(=O)c2ccc3nc(C)c(N(C)Cc4ccc(NC(C)=O)cc4)n3c2)cc1,nt,nt,nt,nt,nt,-5.9
O=C(c1ccccc1)c1ccc2nc(-c3ccc(NC(=O)c4ccccc4Br)cc3)[nH]c2c1,-6.2,-23.1,0.2,75.1*,38.1,nt
Cc1ccc(NC(=O)CCC(=O)c2cccs2)nc1,-5.0,nt,7.2,-24.7,nt,7.1
CCc1ccc(C(=O)Nc2nc3ccccc3[nH]2)cc1,-30.0,nt,-152.5,87.9*,-2.7,nt
Cc1ccc(C(=O)N2CCN(c3ncccn3)CC2)cc1,3.5,nt,-1.1,16.4,0.1,nt
CCNC(=S)N=Nc1c(O)[nH]c2ccc(C(C)C)cc12,-10.8,5.5,-1.6,63.2*,12.0,nt
COc1n[nH]c(C(=O)Nc2cc(Cl)ccc2Cl)c1[N+](=O)[O-],-1.5,-17.9,-17.8,-22.1,-0.7,nt
CCOc1cc(/C=C2\CN(C)C/C(=C\c3ccc(O)c(OCC)c3)C2=O)ccc1O,33.3,nt,-57.0,96.5*,-20.1,nt
O=C(CCCOc1ccc(Cl)cc1)N1CCCCC1,-18.2,-10.1,-23.1,-50.7,0.1,nt
Cc1nc2nc(-c3ccc(Cl)cc3)nn2c(C)c1Cl,-46.7,-8.9,-9.9,-234.9,nt,nt
COC(=O)Cc1c(C)c2ccc(OCc3nn[nH]n3)cc2oc1=O,-2.5,78.0*,9.4,7.8,-2.1,nt
CCn1c2c(c(=N)c3c1CCC3)CCC2,12.7,-2.0,10.1,5.8,-3.1,nt
CCOC(=O)c1c(CSc2ccc(CC)cc2)oc2ccc(O)c(CN(C)C)c12,49.7,nt,-49.6,65.6*,29.4,nt
CCc1ccccc1NC(=S)N=Nc1c(O)n(C)c2ccc(S(=O)(=O)N3CCOCC3)cc12,17.7,38.2,2.8,80.5*,-11.9,nt
C[C@@H]1CN([C@@H](C)CO)C(=O)CCCn2cc(nn2)CO[C@H]1CN(C)S(=O)(=O)c1cccc(F)c1,nt,nt,nt,nt,nt,7.0
COc1ccc(Nc2nc(N3CCOCC3)nc(N3CCOCC3)n2)cc1Cl,-29.6,nt,9.7,-3.4,-2.7,38.9
Nc1ccc(CCn2ccnc2)cc1,3.3,nt,6.0,-0.2,nt,nt
C/C(CC(=O)Nc1ccc(Cl)cc1Cl)=N\NC(=O)c1cnccn1,-0.3,nt,11.1,15.3,7.8,10.5
COc1ccc(C)cc1Nc1nc(N)c2ccccc2n1,-21.8,nt,-12.2,-101.7,16.2,nt
N/C(=N\OC(=O)c1cc([N+](=O)[O-])ccc1Cl)c1ccccn1,-0.7,nt,-19.3,-82.4,30.2,11.1
O=C(/C=C/Nc1ccccc1Br)c1ccccn1,41.7,15.7,-27.8,114.3*,8.9,8.9
Cc1ccc(C)c(Nc2c([N+](=O)[O-])cc(C(=O)N3CC(=O)Nc4ccccc43)cc2[N+](=O)[O-])c1,22.3,3.0,9.1,77.6*,nt,7.7
COC(=O)Nc1nc2ccc(C(=O)c3ccc(F)cc3)cc2[nH]1,nt,nt,nt,99.2*,-146.4,nt
SMILES,Jurkat NFkB inh,APP transl inh,697 NFkB inh,aSyn 5UTR inh,Lipid droplet,H9c2 TAG inh
CC(C)Oc1ccc(C(=O)Nc2nc3ccccc3[nH]2)cc1,-34.3,nt,-158.0,81.5*,13.1,nt
c1cnc2ccc3ncccc3c2c1,-10.6,nt,-6.4,-33.0,17.4,15.5
Cc1cc(N2CCN(c3ccc([N+](=O)[O-])c4cccnc34)CC2)c2ccccc2n1,21.5,18.3,-60.7,83.7*,-0.9,nt
CC1(C)CC(=O)c2c(nc(SCC(=O)Nc3nsc(-c4ccccc4)n3)c(C#N)c2-c2ccccc2)C1,-31.0,-10.2,-56.7,74.1*,nt,27.1
CC(=O)Nc1cc(-c2ccc(N)cc2)cn2c(-c3cccc(C(F)(F)F)c3)cnc12,nt,nt,nt,nt,nt,2.9
Clc1cccc(-c2cc3nc4c(c(N5CCN(c6cnccn6)CC5)n3n2)CCCC4)c1,-29.1,-34.9,-88.1,nt,5.1,62.4*
O=[N+]([O-])c1cc(/C=N/Nc2nc3ccccc3[nH]2)c(O)cc1O,nt,50.5*,nt,59.1,2.1,nt
O=[N+]([O-])c1ccc(Sc2nc3ccccc3o2)c([N+](=O)[O-])c1,45.2,62.8*,-40.1,-16.0,5.1,nt
COc1ccc(/C=C/C(=O)NC(=S)NNC(=O)c2cccnc2)cc1,-0.2,5.1,-17.4,0.1,11.0,nt
CCCCOc1ccc(OC(=O)c2cccnc2)cc1,-10.4,-1.6,-37.4,26.2,nt,10.8
CCN(CC)C(=O)C1=C(C)N(CCCOC)C(=O)C(CC(=O)NCc2cccs2)C1 (stereo unspecified),nt,nt,nt,nt,nt,5.4
COc1ccc(C(C)=O)cc1COC(=O)C(CO)NS(=O)(=O)c1ccc(Br)cc1 (stereo unspecified),3.2,7.0,9.4,17.7,-6.8,-10.0
Cc1ccc(OCC(=O)Nc2ccc3c(c2)C(=O)NC3=O)cc1,-0.8,nt,9.6,-0.9,8.6,-4.5
O=C(CC1OC(=O)c2ccccc21)NNC(=O)c1ccc(F)cc1 (stereo unspecified),0.5,nt,11.6,nt,nt,-10.2
CCOC(=O)c1c(NC(=O)C2c3ccccc3Oc3ccccc32)sc(C(=O)N(CC)CC)c1C,-8.0,-1.5,-17.9,36.3,nt,80.5*
O=C(Nc1ncccc1O)c1ccc2c(c1)OCO2,-36.7,nt,-129.5,-207.3,nt,-6.0
CN1CCN(c2ccc([N+](=O)[O-])cc2C(=O)N2CCCCC2)CC1,3.1,-11.4,15.1,10.6,-1.6,1.8
COc1ccc(S(=O)(=O)N2CCCCC2)cc1NC(=O)c1ccc([N+](=O)[O-])o1,17.2,55.7*,20.9,-29.1,23.2,80.5
C/C(=N\NC(=O)c1n[nH]c2c1CCC2)c1cccs1,29.9,nt,0.0,107.2*,26.4,12.2
CC(C)[C@]1(c2ccc(Cl)cc2)ON(c2ccccc2C(F)(F)F)C1=O,5.7,nt,18.5,nt,nt,nt
NC(N)=N/N=C/c1ccc(OCc2ccccc2)c(OCc2ccccc2)c1,14.4,nt,-5.9,106.1*,-43.5,nt
O=C1N/C(=C/c2ccc(Br)cc2)C(O)=C1C=NCc1ccccc1,17.0,58.8*,-0.2,-26.7,-18.2,nt
CCCCCCCCCCOC(=O)Cn1c(COc2ccc(Cl)cc2)[n+](C)c2ccccc21,32.5,nt,-0.7,82.6*,11.0,nt
Cc1ccc(S(=O)(=O)NC(=O)C2(C)CCN2C(=O)Cc2cccs2)nc1 (stereo unspecified),nt,nt,nt,nt,nt,3.0
Cc1cccc(CNc2ncnc3ccc(-c4ccoc4)cc23)c1,0.3,nt,-53.4,nt,nt,7.3
Cc1ccc(-c2nc(-c3ccccn3)no2)cc1Cl,13.5,-158.7,-115.9,103.8*,nt,-13.9
O=C(O)c1cccc(S(=O)(=O)Nc2ccccc2Oc2ccccc2)c1,nt,nt,nt,nt,nt,-7.1
CCOC(=O)c1csc(NC(=O)CCS(=O)(=O)c2ccc(Cl)cc2)n1,nt,nt,nt,nt,nt,-0.5
O=C(N/N=C/c1cccs1)c1n[nH]c2c1CCCC2,-17.2,nt,-87.1,81.8*,0.9,1.6
